Two compounds from ChEMBL document CHEMBL3271979, “Inhibition of solid tumors by nitrosoureas. 1. Lewis lung carcinoma” (1977) can be followed below.

SMILES strings stand for the structures. Calls of active or inactive are those of the source. The calls are words filed in the database; no cut-off is given here.

The subject of assay [1] is Mus musculus. Put plainly: Antitumor activity against mouse advanced Lewis lung carcinoma allografted in BDF1 mouse assessed as disease cure at 25 mg/kg, ip administered as single dose on 7th day post-tumor implantation measured for 80 days post-drug treatment. Format: functional, organism-based. Further details: dose 25 mg/kg. In short, it runs like this: (§1)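 BDF1 mice (C57Blk/6 × DBA/2) implanted sc by trocar with Lewis lung tumor fragments of about 40 mg, taken only from bacteriologically sterile donor tumors. Mice bearing tumors of about 400 mg (day 6-7) were selected. Each received a single ip dose on day 7, at or below the LD10 in normal mice. Groups were of 10 mice. Tumor weight was taken from calipers as w = ab²/2, measured at least twice weekly. Matched non-tumor mice served as toxicity controls.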

Assay [2] is described as follows: Antitumor activity against mouse early Lewis lung carcinoma allografted in BDF1 mouse assessed as increase in host life span at 40 mg/kg, ip administered as single dose on 1 or 2 days post-tumor implantation. The assay is classed as functional. The settings on record: route intraperitoneal. In short, it runs like this: (§2)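 BDF1 mice (C57Blk/6 × DBA/2) implanted sc by trocar with ~40 mg Lewis lung tumor fragments from bacteriologically sterile donor tumors. Single ip dose on day 1 or 2, as a solution or suspension in water (CMC or gum acacia) or saline (HPC or Tween 80). Read-out is […]. Same-dose toxicity controls were run in nontumor-bearing mice.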

A short description of assay [3]: Antitumor activity against mouse advanced Lewis lung carcinoma allografted in BDF1 mouse assessed as increase in host life span at 16 mg/kg, ip administered as single dose on 7th day post-tumor implantation. The assay is classed as functional. Particulars: route intraperitoneal. An outline of the steps:
(§3)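 BDF1 mice (C57Blk/6 × DBA/2) implanted sc by trocar with about 40 mg Lewis lung tumor fragments from bacteriologically sterile donors. Advanced-disease groups held tumors of about 400 mg by day 6-7, sized by caliper (w = ab²/2). Single ip injection on day 7, in water or saline vehicle, at or below the LD10 in normal mice. Tumors measured at least twice weekly.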

Assay [4] in a line: Antitumor activity against mouse advanced Lewis lung carcinoma allografted in BDF1 mouse assessed as increase in host life span at 37 mg/kg, ip administered as single dose on 7th day post-tumor implantation. Format: functional. Particulars: route intraperitoneal. An outline of the steps:
as §3

Assay [5] can be described thus: Antitumor activity against mouse early Lewis lung carcinoma allografted in BDF1 mouse assessed as time delay in tumor growth at 60 mg/kg, ip administered as single dose on 1 or 2 days post-tumor implantation. The assay is classed as functional. Particulars: route intraperitoneal. An outline of the steps:
(§4)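 BDF1 mice (C57Blk/6 × DBA/2) implanted sc by trocar with ~40 mg Lewis lung tumor fragments from bacteriologically sterile donors. A single ip dose was given on day 1 or 2, as a solution or suspension in water or saline with suspending agent, at ≤0.5 ml. Tumors were measured by caliper at least twice weekly, with weight = ab²/2. Delay was taken as the days for the tumor to reach 1 g.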

A short description of assay [6]: Antitumor activity against mouse early Lewis lung carcinoma allografted in BDF1 mouse assessed as time delay in tumor growth at 40 mg/kg, ip administered as single dose on 1 or 2 days post-tumor implantation. Format: functional. Particulars: route intraperitoneal. An outline of the steps: as §4
Assay [7] can be described thus: Antitumor activity against mouse advanced Lewis lung carcinoma allografted in BDF1 mouse assessed as increase in host life span at 25 mg/kg, ip administered as single dose on 7th day post-tumor implantation. Particulars: route intraperitoneal. The assay is classed as functional. In short, it runs like this: as §3
The subject of assay [8] is Mus musculus. Put plainly: Antitumor activity against mouse advanced Lewis lung carcinoma allografted in BDF1 mouse assessed as complete regression of established tumor at 16 mg/kg, ip administered as single dose on 7th day post-tumor implantation. The assay is classed as functional, organism-based. Further details: dose 16 mg/kg. An outline of the steps:
as §1

Assay [9] is described as follows: Antitumor activity against mouse advanced Lewis lung carcinoma allografted in ip dosed BDF1 mouse assessed as increase in host lifespan administered as single dose on day 6 or 7 post-tumor implantation. Format: functional. An outline of the steps:
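Advanced Lewis lung model: about 40 mg fragments implanted sc by trocar into BDF1 mice, and mice with tumors of about 400 mg (day 6-7) selected. Tumor weight from calipers, w = ab²/2. Agent given as one ip dose in distilled water or physiological saline. Nontumor-bearing mice received matching doses as toxicity controls.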

Assay [10] can be described thus: Antitumor activity against mouse early Lewis lung carcinoma allografted in BDF1 mouse assessed as time delay in tumor growth at 26 mg/kg, ip administered as single dose on 1 or 2 days post-tumor implantation. Format: functional. The settings on record: route intraperitoneal. In short, it runs like this:
as §4

Assay [11] has as its system Mus musculus. Put plainly: Antitumor activity against mouse advanced Lewis lung carcinoma allografted in ip dosed BDF1 mouse assessed as disease cure administered as single dose on day 6 or 7 post-tumor implantation. Format: functional, organism-based. In short, it runs like this: as §1
Assay [12] relates to Mus musculus. Put plainly: Antitumor activity against mouse advanced Lewis lung carcinoma allografted in BDF1 mouse assessed as complete regression of established tumor at 37 mg/kg, ip administered as single dose on 7th day post-tumor implantation. The assay is classed as functional, organism-based. Further details: dose 37 mg/kg. In short, it runs like this: as §1
A short description of assay [13]: Antitumor activity against mouse early Lewis lung carcinoma allografted in BDF1 mouse assessed as increase in host life span at 26 mg/kg, ip administered as single dose on 1 or 2 days post-tumor implantation. The assay is classed as functional. The settings on record: route intraperitoneal. An outline of the steps: as §2
Assay [14] has as its system Mus musculus. Put plainly: Antitumor activity against mouse advanced Lewis lung carcinoma allografted in BDF1 mouse assessed as disease cure at 37 mg/kg, ip administered as single dose on 7th day post-tumor implantation measured for 80 days post-drug treatment. The assay is classed as functional, organism-based. Further details: dose 37 mg/kg. In short, it runs like this:
as §1

The test system of assay [15] is Mus musculus. Kind of assay: Antitumor activity against mouse advanced Lewis lung carcinoma allografted in BDF1 mouse assessed as disease cure at 16 mg/kg, ip administered as single dose on 7th day post-tumor implantation measured for 80 days post-drug treatment. The assay is classed as functional, organism-based. The arrangement: dose 16 mg/kg. In short, it runs like this:
as §1

For assay [16], the system named is Mus musculus. Put plainly: Antitumor activity against mouse advanced Lewis lung carcinoma allografted in BDF1 mouse assessed as complete regression of established tumor at 25 mg/kg, ip administered as single dose on 7th day post-tumor implantation. The assay is classed as functional, organism-based. The arrangement: dose 25 mg/kg. In short, it runs like this:
as §1

Assay [17] concerns Mus musculus. Kind of assay: Antitumor activity against mouse advanced Lewis lung carcinoma allografted in ip dosed BDF1 mouse assessed as complete regression of established tumor administered as single dose on day 6 or 7 post-tumor implantation. The assay is classed as functional, organism-based. In short, it runs like this: as §1
Assay [18] can be described thus: Antitumor activity against mouse early Lewis lung carcinoma allografted in BDF1 mouse assessed as increase in host life span at 60 mg/kg, ip administered as single dose on 1 or 2 days post-tumor implantation. The assay is classed as functional. The settings on record: route intraperitoneal. An outline of the steps:
as §2

The nature of assay [19]: Antitumor activity against mouse advanced Lewis lung carcinoma allografted in BDF1 mouse assessed as increase in host life span at 12 mg/kg, ip administered as single dose on 7th day post-tumor implantation. Format: functional. The settings on record: route intraperitoneal. An outline of the steps: as §3
The nature of assay [20]: Antitumor activity against mouse early Lewis lung carcinoma allografted in ip dosed BDF1 mouse assessed as disease cure administered as single dose on 1 or 2 days post-tumor implantation measured for 80 days post-drug treatment. The assay is classed as functional. In short, it runs like this:
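BDF1 mice implanted sc by trocar with ~40 mg Lewis lung fragments from sterile donor tumors. A single ip dose was given on day 1 or 2 after implant, in water or saline vehicle. Cures were scored in animals observed for at least 80 days after treatment. Drug-toxicity controls were matched non-tumor-bearing mice monitored for body weight and deaths.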

The nature of assay [21]: Antitumor activity against mouse advanced Lewis lung carcinoma allografted in BDF1 mouse assessed as increase in host life span at 18 mg/kg, ip administered as single dose on 7th day post-tumor implantation. The assay is classed as functional. Particulars: route intraperitoneal. In short, it runs like this:
as §3

In assay [22] the test system is Mus musculus. Put plainly: Antitumor activity against mouse advanced Lewis lung carcinoma allografted in BDF1 mouse assessed as complete regression of established tumor at 18 mg/kg, ip administered as single dose on 7th day post-tumor implantation. Format: functional, organism-based. The arrangement: dose 18 mg/kg. An outline of the steps:
as §1

Assay [23] concerns Mus musculus. Kind of assay: Antitumor activity against mouse advanced Lewis lung carcinoma allografted in BDF1 mouse assessed as disease cure at 12 mg/kg, ip administered as single dose on 7th day post-tumor implantation measured for 80 days post-drug treatment. The assay is classed as functional, organism-based. Further details: dose 12 mg/kg. An outline of the steps:
as §1

Assay [24] relates to Mus musculus. Put plainly: Antitumor activity against mouse advanced Lewis lung carcinoma allografted in BDF1 mouse assessed as complete regression of established tumor at 12 mg/kg, ip administered as single dose on 7th day post-tumor implantation. Format: functional, organism-based. The arrangement: dose 12 mg/kg. In short, it runs like this:
as §1

For assay [25], the system named is L1210. Put plainly: Antitumor activity against mouse L1210 cells allografted in ip dosed mouse assessed as disease cure administered as single dose. Format: functional, organism-based.
Assay [26] concerns Mus musculus. Kind of assay: Antitumor activity against mouse advanced Lewis lung carcinoma allografted in BDF1 mouse assessed as disease cure at 18 mg/kg, ip administered as single dose on 7th day post-tumor implantation measured for 80 days post-drug treatment. The assay is classed as functional, organism-based. The arrangement: dose 18 mg/kg. In short, it runs like this:
as §1

As to `CO[C@H]1CC[C@H](NC(=O)N(CCCl)N=O)CC1`, the outcome in assay [1], in assay [11], in [14] and in assay [15] was inactive. For the same compound, in assay [2], the ILS at 40 mg/kg was 0%. Also, the increase in lifespan (ILS) at 16 mg/kg in [3] was found to be 20%. Moreover, the increase in lifespan (ILS) at 37 mg/kg in assay [4] is 29%. In addition, the Time in assay [5] stood at 9.5 days; in assay [6] it was 2 days; in assay [10], 0 days. For the same compound, the increase in lifespan (ILS) at 25 mg/kg in assay [7] came to 29%. The inhibition result in assay [8], in assay [12], in [16] and in assay [17] was “inactive” each time. In addition, the ILS in [9] is listed as more than 25%. For the same compound, in assay [13], the ILS at 26 mg/kg worked out at 18%. Also, in assay [18], the ILS at 60 mg/kg was 18%.
In the case of `CC(=O)OC[C@H]1CC[C@H](NC(=O)N(CCCl)N=O)CC1`, the ILS at 12 mg/kg in [19] was 26%. The Activity in [20] came to 10%. In [21], the ILS at 18 mg/kg amounted to 65%. For the same compound, the ILS in [9] was more than 25%. Besides, the inhibition result in assay [22], in assay [24] and in [17] was “inactive” in each case. For the same compound, the outcome in [23], in assay [11], in assay [25] and in assay [26] was inactive.

By ILS is commonly meant the gain in survival time of treated over control animals, in per cent.
